Published values of several laboratories.
Protocols differ between the studies behind these lines. ≈ marks a conversion by molar mass, not a printed value.
Method: broth dilution

SMILES | organism | assay | test system | conditions | endpoint | value
O=C(Nc1ccc(C(F)(F)F)cc1)c1ccc(COC(Cn2ccnc2)c2ccc(Cl)cc2Cl)cc1 (centres unmarked) | Lodderomyces parapsilosis | microbial growth |  |  | MIC80 | 0.06 µg/mL (≈ 0.112 µM)
C/C(=N\C(=O)/N=C(\C)c1c(O)c2ccccc2oc1=O)c1c(O)c2ccccc2oc1=O | Aspergillus niger | microbial growth |  | 48 h | MIC | 125 µg/mL (≈ 289 µM)
O=C1O[C@H]2[C@@H]3OC(=O)c4cc(O)c(O)c(O)c4-c4c(O)c(O)c5oc(=O)c6c(c(O)c(O)c7oc(=O)c4c5c76)-c4c(cc(O)c(O)c4O)C(=O)OC[C@H]3OC(O)[C@@H]2OC(=O)c2cc(O)c(O)c(O)c2-c2c1cc(O)c(O)c2O (mixture of isomers) | Streptococcus sobrinus | microbial killing |  |  | MBC | 200 µg/mL
O=C(Nc1ccc2cccnc2c1)c1ccc(COC(Cn2ccnc2)c2ccc(Cl)cc2Cl)cc1 (centres unmarked) | Lodderomyces parapsilosis | microbial growth |  |  | MIC80 | 2 µg/mL (≈ 3.87 µM)
C/C(=N\C1CCCCC1/N=C(\C)c1c(O)c2ccccc2oc1=O)c1c(O)c2ccccc2oc1=O (centres unmarked) | Aspergillus niger | microbial growth |  | 48 h | MIC | 15.6 µg/mL (≈ 32.1 µM)
O=C(Nc1cccc(Cl)c1)c1ccc(COC(Cn2ccnc2)c2ccc(Cl)cc2Cl)cc1 (centres unmarked) | Lodderomyces parapsilosis | microbial growth |  |  | MIC80 | 0.06 µg/mL (≈ 0.12 µM)
C/C(=N\CCNCC/N=C(\C)c1c(O)c2ccccc2oc1=O)c1c(O)c2ccccc2oc1=O | Aspergillus niger | microbial growth |  | 48 h | MIC | 62.5 µg/mL (≈ 131 µM)
O=C(O[C@@H]1O[C@@H]2COC(=O)c3cc(O)c(O)c(O)c3-c3c(cc(O)c(O)c3O)C(=O)O[C@H]([C@H]1O)[C@@H]2O)c1cc(O)c(O)c(O)c1 | Streptococcus sobrinus | microbial killing |  |  | MBC | 400 µg/mL (≈ 630 µM)
O=C(Nc1ccc2[nH]ccc2c1)c1ccc(COC(Cn2ccnc2)c2ccc(Cl)cc2Cl)cc1 (centres unmarked) | Lodderomyces parapsilosis | microbial growth |  |  | MIC80 | 32 µg/mL (≈ 63.3 µM)
Oc1cc(O)c2c(c1)O[C@H](c1cc(O)c(O)c(O)c1)[C@@H](O)C2 | Streptococcus sobrinus | microbial growth |  | 24 h | MIC | 100 µg/mL (≈ 327 µM)
Clc1ccc(COC(Cn2ccnc2)c2ccc(Cl)cc2Cl)c(Cl)c1 (centres unmarked) | Lodderomyces parapsilosis | microbial growth |  |  | MIC80 | 0.06 µg/mL (≈ 0.144 µM)
OC(Cn1cncn1)(Cn1cncn1)c1ccc(F)cc1F | Aspergillus niger | microbial growth |  |  | MIC | 10 µg/mL (≈ 32.7 µM)
CC(=O)N1CCN(c2ccc(OCC3COC(Cn4ccnc4)(c4ccc(Cl)cc4Cl)O3)cc2)CC1 (centres unmarked) | Aspergillus niger | microbial growth |  | 48 h | MIC | 7.8 µg/mL (≈ 14.7 µM)
CO/N=C(\C(=O)N[C@@H]1C(=O)N2C(C(=O)O)=C(CSc3nc(=O)c(=O)[nH]n3C)CS[C@H]12)c1csc(N)n1 | Neisseria gonorrhoeae | microbial growth | ATCC49226 |  | MIC | 0.008 µg/mL (≈ 0.0144 µM)
C[C@@H]1O[C@@H](OC[C@H]2O[C@@H](Oc3c(-c4ccc(O)c(O)c4)oc4cc(O)cc(O)c4c3=O)[C@H](O)[C@@H](O)[C@@H]2O)[C@H](O)[C@H](O)[C@H]1O | Streptococcus sobrinus | microbial killing |  |  | MBC | 400 µg/mL (≈ 655 µM)
Cc1ccc(C(C)C)c(OC2=C(Cl)C(=O)c3ccccc3C2=O)c1 | Aspergillus niger | microbial growth |  |  | MIC | 10 µg/mL (≈ 29.3 µM)
O=C1OC[C@H]2OC(O)[C@H](O)[C@@H](O)[C@@H]2OC(=O)c2cc(O)c(O)c(O)c2-c2c(O)c(O)c3oc(=O)c4c(c(O)c(O)c5oc(=O)c2c3c54)-c2c1cc(O)c(O)c2O (mixture of isomers) | Streptococcus sobrinus | microbial growth |  | 24 h | MIC | 100 µg/mL
O=C(Nc1ccc(F)cc1)c1ccc(COC(Cn2ccnc2)c2ccc(Cl)cc2Cl)cc1 (centres unmarked) | Lodderomyces parapsilosis | microbial growth |  |  | MIC80 | 0.125 µg/mL (≈ 0.258 µM)
O=c1oc2c(O)c(O)cc3c(=O)oc4c(O)c(O)cc1c4c23 | Streptococcus sobrinus | microbial killing |  |  | MBC | 200 µg/mL (≈ 662 µM)
C/C(=N\NC(=O)/N=C(\C)c1c(O)c2ccccc2oc1=O)c1c(O)c2ccccc2oc1=O | Aspergillus niger | microbial growth |  | 48 h | MIC | 125 µg/mL (≈ 279 µM)
